Measured values reported in ChEMBL document CHEMBL4373710, “DNA Structural Alteration Leading to Antibacterial Properties of 6-Nitroquinoxaline Derivatives” (J Med Chem, 2019).
In brackets after ≈: the same amount, converted by molar mass. Activity calls are given as the source filed them. The rule behind the calls is not given here.

How the values were obtained:
[1] = Antibacterial activity against Arthrobacter chlorophenolicus A6MTCC3706 by broth microdilution assay; format: functional; settings: Pseudarthrobacter chlorophenolicus
Outline: (§1)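 Broth microdilution per CLSI; 5×10^5 cfu/mL bacteria in LB broth; compounds from DMSO stocks, final DMSO under 0.6%, with DMSO control. Plates incubated at the strain's recommended growth temperature and time; growth read as OD600.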

[2] = test system: Pseudomonas aeruginosa; assay: Antibacterial activity against Pseudomonas aeruginosa MTCC1688 by broth microdilution assay; format: functional; outline: as §1
[3] = test system: HEK293; assay: Cytotoxicity against HEK293 cells measured after 24 hrs by MTT assay; format: cell-based; settings: Homo sapiens, HEK293, 24 h
Outline: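 HEK 293 cells, 4000/well, seeded overnight in DMEM + 10% FBS at 37°C in CO2; compound dose series for 24 h (final DMSO <0.5%, DMSO-only control). MTT at 1 mg/mL final for 3 h, formazan dissolved in DMSO, absorbance 595 nm; IC50 from triplicate OD data.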

[4] = test system: Escherichia coli; assay: Antibacterial activity against Escherichia coli MTCC1916 by broth microdilution assay; format: functional; outline: as §1
[5] = test system: Staphylococcus epidermidis; assay: Antibacterial activity against Staphylococcus epidermidis MTCC3615 by broth microdilution assay; format: functional; outline: as §1
[6] = test system: Staphylococcus aureus; assay: Antibacterial activity against Staphylococcus aureus MTCC737 measured after 6 hrs by broth microdilution assay; format: functional; settings: MTCC737, 6 h; outline: as §1
[7] = Binding affinity to pCDNA 3.1 (unknown origin) assessed as DNA condensation at 5:1 compound to DNA ratio measured after 16 hrs by EtBr staining agarose gel shift assay
Outline: (§2)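 pCDNA3.1 plasmid (amplified in E. coli DH5α), 40 µM, in 50 mM NaP pH 7, 10 mM NaCl, mixed with compound at set compound:DNA base-pair ratios; 16 h at 37°C. Run on 1% agarose at 50 V ~3 h, stained with EtBr 1 µg/mL for 5 min, imaged.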

[8] = Binding affinity to pCDNA 3.1 (unknown origin) assessed as DNA unwinding effect at 1:1 compound to DNA ratio measured after 16 hrs by EtBr staining agarose gel shift assay; outline: as §2
[9] = test system: Calf thymus DNA; assay: Binding affinity to calf thymus DNA assessed as change in B-DNA structure at 265 nm by circular dichroism method; format: nucleic-acid assay; settings: Bos taurus
[10] = test system: DNA; assay: Inhibition of ethidium bromide binding to Staphylococcus aureus DNA by fluorescence assay; format: nucleic-acid assay
Outline: (§3)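 Fluorescence intercalator displacement: S. aureus genomic DNA 10 µM plus EtBr 5 µM in 10 mM NaP pH 7, 10 mM NaCl, 1% DMSO, at 25 and 37 °C; titrated with 2.5–100 µM compound. Excitation 480 nm, emission 520–700 nm, inner-filter corrected, triplicates; Stern–Volmer analysis, F0/F = 1 + Ksv[Q].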

[11] = test system: Calf thymus DNA; assay: Binding affinity to calf thymus DNA assessed as appearance of induced CD at […] by circular dichroism method; format: nucleic-acid assay; settings: Bos taurus
[12] = test system: Calf thymus DNA; assay: Binding affinity to calf thymus DNA by isothermal titration calorimetric analysis; format: nucleic-acid assay; settings: Bos taurus
[13] = test system: DNA; assay: Inhibition of ethidium bromide binding to Staphylococcus aureus DNA assessed as Stern-Volmer quenching constant by fluorescence assay; format: nucleic-acid assay; outline: as §3
[14] = Binding affinity to pCDNA 3.1 (unknown origin) assessed as DNA unwinding effect at 5:1 compound to DNA ratio measured after 16 hrs by EtBr staining agarose gel shift assay; outline: as §2
[15] = Selectivity index, ratio of IC50 for HEK293 cells to MIC for Staphylococcus aureus MTCC737; format: toxicity; settings: human, read-out: Selectivity Index
[16] = Binding affinity to pCDNA 3.1 (unknown origin) assessed as DNA unwinding effect at 1:1 to 5:1 compound to DNA ratio measured after 16 hrs by EtBr staining agarose gel shift assay; outline: as §2

SMILES	MIC [1] [µg/mL]	MIC [2] [µg/mL]	IC50 [3] [µg/mL]	MIC [4] [µg/mL]	MIC [5] [µg/mL]	MIC [6] [µg/mL]	Activity [7]	Activity [8]	Activity [9]	inhibition [10]	Activity [11]	Ka [12] [×10⁴ /M]	KSV [13] [×10⁴ /M]	Activity [14]	selectivity ratio [15]	Activity [16]
CN(C)CCCNc1nc2cc([N+](=O)[O-])ccc2nc1NCc1ccc(Cl)cc1	2.49 (≈ 6 µM)	> 207	10.7 (≈ 25.9 µM)	> 207	6.22 (≈ 15 µM)	3.11 (≈ 7.5 µM)										
CS[C@@H]1SC[C@H]2C(=O)N(C)[C@@H](C(C)C)C(=O)OC[C@@H](NC(=O)c3cnc4ccccc4n3)C(=O)N[C@@H](C)C(=O)N(C)[C@@H]1C(=O)N(C)[C@@H](C(C)C)C(=O)OC[C@@H](NC(=O)c1cnc3ccccc3n1)C(=O)N[C@@H](C)C(=O)N2C	0.07 (≈ 0.0636 µM)	> 200	0.014 (≈ 0.0127 µM)	21 (≈ 19.1 µM)	0.02 (≈ 0.0182 µM)	0.04 (≈ 0.0363 µM)										
CN(C)CCCNc1nc2cc([N+](=O)[O-])ccc2nc1NCc1cc(C(F)(F)F)cc(C(F)(F)F)c1	1.81 (≈ 3.5 µM)	> 250	4.32 (≈ 8.36 µM)	> 250	0.52 (≈ 1.01 µM)	1.03 (≈ 1.99 µM)	Active	Active	Dose-dependent effect	Dose-dependent effect	Dose-dependent effect	9.9	2			
CN(C)CCCCNc1nc2cc([N+](=O)[O-])ccc2nc1NCc1ccc(C(F)(F)F)cc1	3.47 (≈ 7.5 µM)	> 230	9.73 (≈ 21 µM)	2.31 (≈ 4.99 µM)	3.47 (≈ 7.5 µM)	3.47 (≈ 7.5 µM)										
CN(C)CCCNc1nc2cc([N+](=O)[O-])ccc2nc1NCc1cc(F)cc(C(F)(F)F)c1	2.33 (≈ 5 µM)	> 235	2.67 (≈ 5.72 µM)	35 (≈ 75 µM)	1.63 (≈ 3.49 µM)	0.93 (≈ 1.99 µM)										
CN(C)CCCNc1nc2cc([N+](=O)[O-])ccc2nc1NCc1ccc(Br)cc1	2.29 (≈ 4.99 µM)	> 230	9.63 (≈ 21 µM)	4.59 (≈ 9.99 µM)	3.45 (≈ 7.51 µM)	3.45 (≈ 7.51 µM)										
CN(C)CCCNc1nc2cc([N+](=O)[O-])ccc2nc1NCc1ccc(F)cc1	3.98 (≈ 9.99 µM)	> 200	4.28 (≈ 10.7 µM)	86.3 (≈ 217 µM)	5.98 (≈ 15 µM)	7.97 (≈ 20 µM)								Active		
CN(C)CCCNc1nc2cc([N+](=O)[O-])ccc2nc1NCc1ccccc1	7.6 (≈ 20 µM)	57 (≈ 150 µM)	2.74 (≈ 7.2 µM)	114 (≈ 300 µM)	13.3 (≈ 35 µM)	11.4 (≈ 30 µM)										
Cc1ccccc1CNc1nc2ccc([N+](=O)[O-])cc2nc1NCCCN(C)C	6.9 (≈ 17.5 µM)	> 200	27.6 (≈ 70 µM)	75.6 (≈ 192 µM)	7.89 (≈ 20 µM)	4.93 (≈ 12.5 µM)										
CN1CCN(c2nc3cc([N+](=O)[O-])ccc3nc2NCc2ccc(C(F)(F)F)cc2)CC1	4.46 (≈ 9.99 µM)	> 220	6.99 (≈ 15.7 µM)	> 220	4.46 (≈ 9.99 µM)	4.46 (≈ 9.99 µM)										
COc1ccc(CNc2nc3ccc([N+](=O)[O-])cc3nc2NCCCN(C)C)cc1	4.1 (≈ 9.99 µM)	> 200	38.6 (≈ 94 µM)	> 200	5.13 (≈ 12.5 µM)	10.3 (≈ 25 µM)										
CN1CCN(CCCNc2nc3cc([N+](=O)[O-])ccc3nc2NCc2ccc(C(F)(F)F)cc2)CC1	1.76 (≈ 3.5 µM)	> 250	9.53 (≈ 18.9 µM)	3.78 (≈ 7.51 µM)	3.78 (≈ 7.51 µM)	3.78 (≈ 7.51 µM)										
COc1ccccc1CNc1nc2ccc([N+](=O)[O-])cc2nc1NCCCN(C)C	6.16 (≈ 15 µM)	> 200	36.1 (≈ 88 µM)	> 200	6.16 (≈ 15 µM)	8.21 (≈ 20 µM)										
CN(C)CCCNc1nc2cc([N+](=O)[O-])ccc2nc1NCc1cccc(Br)c1	2.29 (≈ 4.99 µM)	13.8 (≈ 30 µM)	3.66 (≈ 7.97 µM)	4.59 (≈ 9.99 µM)	2.29 (≈ 4.99 µM)	4.59 (≈ 9.99 µM)										
CN(C)CCCNc1nc2cc([N+](=O)[O-])ccc2nc1NCc1ccccc1Br	2.76 (≈ 6.01 µM)	> 230	51.9 (≈ 113 µM)	> 230	4.59 (≈ 9.99 µM)	3.45 (≈ 7.51 µM)									15	
CN(C)CCCNc1nc2cc([N+](=O)[O-])ccc2nc1NCc1ccc(Cl)c(C(F)(F)F)c1	1.69 (≈ 3.5 µM)	> 240	3.26 (≈ 6.75 µM)	7.24 (≈ 15 µM)	0.96 (≈ 1.99 µM)	1.69 (≈ 3.5 µM)										
CN(C)CCCNc1nc2cc([N+](=O)[O-])ccc2nc1NCc1cccc(C(F)(F)F)c1	1.57 (≈ 3.5 µM)	> 200	7.99 (≈ 17.8 µM)	34.3 (≈ 76.5 µM)	0.89 (≈ 1.98 µM)	0.89 (≈ 1.98 µM)			Dose-dependent effect	Dose-dependent effect	Dose-dependent effect	3.06	1.7		9	Active
CN(C)CCCNc1nc2cc([N+](=O)[O-])ccc2nc1NCc1ccccc1C(F)(F)F	2.91 (≈ 6.49 µM)	> 224	24.7 (≈ 55 µM)	68.3 (≈ 152 µM)	2.24 (≈ 4.99 µM)	3.36 (≈ 7.49 µM)										
O=[N+]([O-])c1ccc2nc(NCc3ccc(C(F)(F)F)cc3)c(N3CCNCC3)nc2c1	4.32 (≈ 9.99 µM)	10.8 (≈ 25 µM)	9.61 (≈ 22.2 µM)	4.32 (≈ 9.99 µM)	4.32 (≈ 9.99 µM)	3.03 (≈ 7.01 µM)										
Cc1ccc(CNc2nc3ccc([N+](=O)[O-])cc3nc2NCCCN(C)C)cc1	2.76 (≈ 7 µM)	> 200	15.8 (≈ 40 µM)	110 (≈ 279 µM)	3.94 (≈ 9.99 µM)	5.92 (≈ 15 µM)										
